Reference: paper PMC4475445 (Journal of immunology (Baltimore, Md. : 1950), 2015)

How the values were obtained:
[1] = system: BMMΦ; test: TLR-dependent cytokine secretion; format: cell-based, mouse; conditions: 30 min pretreatment, then LPS or CpG 16 h; wild-type and Btk-/-Tec-/- BMMΦ
[2] = system: BMMΦ; test: Apoptosis assay; format: cell-based; conditions: wild-type and Btk-/-Tec-/- BMMΦ, several doses, Figure S2D
Summary of the method: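 Bone marrow was flushed from femurs and tibias of 6–15-week-old mice, red cells were lysed, and the cells were filtered and plated at 7.5 × 10^5 cells/ml. Cells were grown in DMEM with 10% heat-inactivated FBS, 10 mM Hepes and 10% CMG 12-14 conditioned medium as the M-CSF source, and re-plated on day 5. Apoptosis was scored by annexin V/7-AAD staining and flow cytometry.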

[3] = target: T1, ITK (Homo sapiens, UniProt Q08881); test: HotSpot radioisotope kinase assay; format: biochemical
T1 sequence (Q08881 1-620): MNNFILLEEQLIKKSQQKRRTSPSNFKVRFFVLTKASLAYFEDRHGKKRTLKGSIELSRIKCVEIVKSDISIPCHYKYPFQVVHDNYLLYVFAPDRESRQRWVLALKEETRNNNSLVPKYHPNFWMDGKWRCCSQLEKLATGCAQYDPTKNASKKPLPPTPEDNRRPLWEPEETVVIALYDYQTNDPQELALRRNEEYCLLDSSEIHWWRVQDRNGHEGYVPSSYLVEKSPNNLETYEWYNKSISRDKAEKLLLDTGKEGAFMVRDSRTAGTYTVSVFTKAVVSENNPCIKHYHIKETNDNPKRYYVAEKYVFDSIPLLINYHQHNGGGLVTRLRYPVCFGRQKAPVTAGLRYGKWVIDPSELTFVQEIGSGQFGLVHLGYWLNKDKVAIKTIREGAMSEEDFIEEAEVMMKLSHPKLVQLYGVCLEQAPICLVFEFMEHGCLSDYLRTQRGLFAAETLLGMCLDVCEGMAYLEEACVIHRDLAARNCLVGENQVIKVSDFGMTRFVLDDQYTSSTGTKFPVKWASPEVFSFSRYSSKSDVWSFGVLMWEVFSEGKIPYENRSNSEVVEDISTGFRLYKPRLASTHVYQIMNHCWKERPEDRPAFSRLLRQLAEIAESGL
Summary of the method: (§1)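 Radiometric HotSpot assay with P81 filter capture. Kinase was added to freshly prepared substrate with cofactors and preincubated 30 min at room temperature, then started with 33P-ATP, with ATP at Km or 10× Km. Reactions ran 2 hr at room temperature; unreacted phosphate was washed off with 0.1% phosphoric acid. Test compound: 10 doses, […] serial dilution from 10 μM. Duplicates; staurosporine positive control.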

[4] = target: Btk (Homo sapiens, UniProt Q06187); test: HotSpot radioisotope kinase assay; format: biochemical
Chain of Btk (Q06187 whole entry): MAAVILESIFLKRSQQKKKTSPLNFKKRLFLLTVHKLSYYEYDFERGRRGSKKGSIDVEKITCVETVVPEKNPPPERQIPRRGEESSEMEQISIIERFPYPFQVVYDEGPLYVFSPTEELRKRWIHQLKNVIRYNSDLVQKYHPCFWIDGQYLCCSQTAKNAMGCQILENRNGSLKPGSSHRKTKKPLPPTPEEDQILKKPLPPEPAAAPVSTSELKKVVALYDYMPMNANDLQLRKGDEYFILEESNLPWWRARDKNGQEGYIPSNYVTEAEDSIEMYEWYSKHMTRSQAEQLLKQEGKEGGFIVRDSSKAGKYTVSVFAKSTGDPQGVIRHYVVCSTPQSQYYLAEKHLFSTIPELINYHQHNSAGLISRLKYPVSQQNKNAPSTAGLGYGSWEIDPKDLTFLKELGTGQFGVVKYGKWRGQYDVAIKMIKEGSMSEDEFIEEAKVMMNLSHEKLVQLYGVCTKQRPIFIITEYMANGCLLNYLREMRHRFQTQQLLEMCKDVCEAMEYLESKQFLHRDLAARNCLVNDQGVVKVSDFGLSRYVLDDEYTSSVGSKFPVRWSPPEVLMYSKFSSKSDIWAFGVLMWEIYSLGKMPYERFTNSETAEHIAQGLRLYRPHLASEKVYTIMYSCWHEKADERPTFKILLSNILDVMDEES
Summary of the method: as §1

[5] = target: T2, Bmx (Homo sapiens, UniProt P51813); test: HotSpot radioisotope kinase assay; format: biochemical
T2 sequence (P51813 1-675): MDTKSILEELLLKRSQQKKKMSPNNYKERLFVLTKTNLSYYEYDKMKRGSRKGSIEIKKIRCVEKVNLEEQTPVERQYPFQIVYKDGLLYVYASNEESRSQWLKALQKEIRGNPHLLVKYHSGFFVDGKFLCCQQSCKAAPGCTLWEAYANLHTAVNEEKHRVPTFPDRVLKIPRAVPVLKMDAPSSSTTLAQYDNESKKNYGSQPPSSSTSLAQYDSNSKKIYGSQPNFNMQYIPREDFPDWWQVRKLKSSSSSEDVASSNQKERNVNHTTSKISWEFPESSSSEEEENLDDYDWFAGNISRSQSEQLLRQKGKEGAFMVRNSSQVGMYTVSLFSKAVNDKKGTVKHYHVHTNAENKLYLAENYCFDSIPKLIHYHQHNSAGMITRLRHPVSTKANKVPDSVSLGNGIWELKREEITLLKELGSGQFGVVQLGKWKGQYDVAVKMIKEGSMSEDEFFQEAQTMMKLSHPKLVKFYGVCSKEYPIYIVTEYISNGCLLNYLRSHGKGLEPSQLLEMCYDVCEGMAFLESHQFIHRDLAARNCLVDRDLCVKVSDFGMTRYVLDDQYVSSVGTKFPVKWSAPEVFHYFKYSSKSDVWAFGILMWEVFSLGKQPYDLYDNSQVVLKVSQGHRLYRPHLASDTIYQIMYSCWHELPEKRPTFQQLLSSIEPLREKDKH
Summary of the method: as §1

[6] = target: T3, Tec (Homo sapiens, UniProt P42680); test: HotSpot radioisotope kinase assay; format: biochemical
T3 sequence (P42680 1-631): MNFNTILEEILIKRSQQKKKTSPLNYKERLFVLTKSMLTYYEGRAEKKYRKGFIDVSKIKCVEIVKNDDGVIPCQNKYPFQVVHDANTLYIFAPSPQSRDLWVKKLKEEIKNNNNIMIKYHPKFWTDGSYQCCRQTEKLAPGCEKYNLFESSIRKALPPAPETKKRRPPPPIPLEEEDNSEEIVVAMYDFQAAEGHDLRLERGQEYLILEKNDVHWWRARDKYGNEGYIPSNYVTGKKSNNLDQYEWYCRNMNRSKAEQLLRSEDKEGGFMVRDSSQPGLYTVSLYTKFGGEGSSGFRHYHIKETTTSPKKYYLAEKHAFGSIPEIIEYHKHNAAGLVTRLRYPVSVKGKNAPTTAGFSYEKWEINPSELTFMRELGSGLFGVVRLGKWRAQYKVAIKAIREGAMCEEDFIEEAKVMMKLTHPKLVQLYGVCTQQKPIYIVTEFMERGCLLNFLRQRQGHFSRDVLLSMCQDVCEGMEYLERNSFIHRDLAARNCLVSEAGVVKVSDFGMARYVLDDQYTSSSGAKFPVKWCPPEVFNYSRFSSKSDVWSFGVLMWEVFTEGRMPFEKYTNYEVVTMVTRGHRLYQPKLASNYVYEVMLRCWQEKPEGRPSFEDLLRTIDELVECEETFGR
Summary of the method: as §1

[7] = system: Tec kinases; test: Kinase selectivity panel; format: biochemical; conditions: 1μM test concentration, 10 μM 33P-ATP; Supplemental Table 2
Summary of the method: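 Test compound was dissolved in DMSO and tested at 1 μM final. Each kinase was added to fresh substrate with cofactors in reaction buffer and preincubated 30 min at room temperature. Reactions were started with 10 μM 33P-ATP and ran 2 hr at room temperature. After termination, unreacted phosphate was washed off with 0.1% phosphoric acid and bound label was read by P81 filtration. Run in duplicate; 10 μM staurosporine positive control.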

| IC50 [3] [nM] | IC50 [4] [nM] | IC50 [5] [nM] | IC50 [6] [nM] | Kinase selectivity [7] | SMILES | TLR-dependent secretion of IL6 [1] | TLR-dependent secretion of TNF [1] | Percentage of dead (7-AAD positive) or apoptotic (Annexin V positive) cells [2] |
| --- | --- | --- | --- | --- | --- | --- | --- | --- |
|  |  |  |  |  | C=CC(=O)Nc1cccc(Nc2nc(Nc3ccc(OCCOC)cc3)ncc2F)c1 [CC-292] | decreased | decreased | did not alter |
| 172 | 12.5 | 2.1 | 22 | highly selective for Tec kinases | C=CC(=O)Nc1cccc(Nc2nc(Nc3ccc(OCCOC)c(F)c3)ncc2F)c1 [Compound1, N-(3-((5-fluoro-2-((3-fluoro-4-(2-methoxyethoxy)phenyl)amino)pyrimidin-4-yl)amino)phenyl)acrylamide] |  |  |  |
